Test: Toxicity liver stage against HepG2, at 10uM
Type: cell-based
Parameters: test concentration 10 uM, cell line HepG2-A16-CD81EGFP
Details: human, HepG2-A16-CD81EGFP cells; read-out: INHIBITION
How it was run: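 Uninfected HepG2-A16-CD81EGFP cells, 3 × 10^3 per well, 1536-well, plated on prespotted compound at 10 μM final, parasite-free screening media added to match infected plates; puromycin 10 μM positive, DMSO 0.5% negative; run in parallel with 48 h PbLuc assay at 37 °C, 5% CO2; viability by CellTiter-Glo luminescence, normalized to controls.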

Row | SMILES | cytotoxicity at 10 µM [%]
1 | Cc1nc(CN2CCO[C@@H]3CN(Cc4cccs4)C[C@@H]3C2)cs1 | 6.11
2 | CCN(C(=O)Cc1ccc(NCc2nccn2C)cc1)c1ccccc1 | -2.09
3 | Cc1ccccc1C(=O)Nc1cnn(CC(=O)NC2CCCC2)c1 | -18.4
4 | Cc1nn(C)c(N2CCOCC2)c1CNCc1ccccc1CO | -13.2
5 | CCOCCCn1c(NC(=O)c2ccc(C)nc2)nc2ccccc21 | -6.95
6 | CC(C)(CNC(=O)Nc1cccc(-c2cccs2)c1)C(N)=O | -9.99
7 | CN1CCOCC12CCN(Cc1nccs1)CC2 | 6.46
8 | CCc1nc2n(n1)CC(NCc1cnn(Cc3ccccc3)c1)CC2 (stereo not given) | -10.4
9 | CSc1ccccc1C(=O)N(C)Cc1nncn1C(C)C | 3.92
10 | Cc1cccc(C)c1CN1C(=O)CC2(CCSC2)C1=O (stereo not given) | 14.9
11 | CCCNc1ncc(CN2CCOC(Cc3cccc(F)c3)C2)cn1 (stereo not given) | -8.65
12 | Cc1nc(N2CCCC2)nc(C)c1NS(=O)(=O)c1ccccc1F | -3.92
13 | c1nc2c(c(C3CC3)n1)CCN(Cc1ccc3c(c1)OCO3)CC2 | -17.1
14 | CN1CCCC(c2cccc(-c3cccc(F)c3)n2)C1 (stereo not given) | -2.4
15 | Cn1ncc2c(=O)[nH]c(CN(Cc3ccco3)C3CC3)nc21 | -9.8
16 | Cc1nc(-c2ccc(CO)cc2)cc(C2CCNCC2)n1 | 12.3
17 | O=C(O)c1csc(S(=O)(=O)Nc2cccc(OC(F)F)c2)c1 | -2.63
18 | CCc1nc(C)c(C(C)N(C)CCc2ccncc2)s1 (stereo not given) | 23.5
19 | CCN1CCN(c2ccc(CNC(=O)Cc3c(C)noc3C)cn2)CC1 | -12.2
20 | COc1ccc(C(=O)N2CCCC(n3cncn3)C2)nn1 (stereo not given) | 5.58
21 | CC(C)OCCCNC(=O)N(C)C(C)c1ccc(-n2cncn2)cc1 (stereo not given) | 4.08
22 | CS(=O)(=O)N[C@H]1CN(C(=O)CCc2ccc(=O)[nH]n2)C[C@@H]1C1CC1 | 1.56

Row | SMILES | cytotoxicity at 10 µM [%]
23 | Cc1nc(C(Cc2ccsc2)NC(=O)CCN2CCOCC2)sc1C (stereo not given) | 7.04
24 | O=C(NCc1ccc(CO)cc1)C1CCOc2ccccc2C1 (stereo not given) | -3.54
25 | COc1cccc(C(=O)N2CCOCC2CN(C)C)c1OC (stereo not given) | -4.03
26 | Cc1nc(C)n(C2CCCN(C(=O)c3cncnc3C)C2)n1 (stereo not given) | -2.48
27 | O=C(NCCO)Nc1cnc2cc(Cl)ccc2c1O | -30.2
28 | Cc1nnc(CN2CCCC(c3cc(C(N)=O)[nH]n3)C2)o1 (stereo not given) | -7.32
29 | O=C(Cc1cccc2ccccc12)N1CCC(Nc2cccnn2)CC1 | -17.1
30 | CN1N=C(C(=O)Nc2cc(F)ccc2OCC2CCCO2)CCC1=O (stereo not given) | -8
31 | O=C(CN1CCC[C@@H]1C(=O)O)NCCOc1cccc(C(F)(F)F)c1 | -1.7
32 | Cc1cnn(CC2CCCCN2C(=O)c2cccc(C(N)=O)c2)c1 (stereo not given) | -0.775
33 | Cc1ccsc1CN(CCCN(C)C)Cc1ccccn1 | -4.11
34 | CN1C(=O)CC[C@@H]2N(C(=O)CCc3cccnc3)CCCC[C@@]21C | 3.82
35 | O=C(C1CC(F)(F)C1)N1CC[C@H]2OCC[C@@]2(COCC2CC2)C1 | -3.09
36 | CNC(=O)CCN1CCCC1c1ccccc1Br (stereo not given) | 15.3
37 | CC(C)(C)OC(=O)N1CCC(NC2CCS(=O)(=O)C2)CC1 (stereo not given) | -6.72
38 | O=C(c1ccoc1)N(Cc1ccncc1)C1CC1 | 1.45
39 | O=C(NCC1CC1)[C@H]1C[C@@H]2CCN(Cc3nccs3)C[C@@H]2O1 | -1.7
40 | CC(C)Oc1ccc(CNC(=O)CN(C)S(C)(=O)=O)cc1F | -3.1
41 | Cn1nc2c(cc1=O)CN(CC(=O)Nc1cc(C(C)(C)C)no1)CC2 | -4.1
42 | CC(C)[C@]1(O)CN(C(=O)CNC(N)=O)C[C@H]1C | 5.69
43 | CCOCCCC(=O)N1CCN(c2cccc(OC)c2)C(C)C1 (stereo not given) | 0.0272
44 | CNC(=O)[C@@]12CCO[C@@H]1CCN(S(=O)(=O)c1cccc(F)c1)C2 | -73.8

Row | SMILES | cytotoxicity at 10 µM [%]
45 | Cn1nc(CN2CCCC2)c2c1CN(c1cnccn1)CC2 | -95.3
46 | CC(C(=O)NCc1ccnc(OCC(F)(F)F)c1)n1cncn1 (stereo not given) | 1.13
47 | O=C(c1cnn[nH]1)N(CCCO)Cc1cccnc1 | -2.48
48 | Cc1ncsc1CCCn1ccnc1-c1cc2n(n1)CCCNC2 | 3.28
49 | O=S(=O)(N1CCOCC1)N1CCCCC1CCc1ccc(O)cc1 (stereo not given) | -4.44
50 | CCOc1ccc(N2CCCN=C2NC(=O)c2ccc(OC)cc2)cc1 | 6.03
51 | OCCc1ccccc1-n1ccnc1-c1cn(C2CCNCC2)nn1 | 2.39
52 | CCc1cc(CNC(=O)N(C2CC2)C(C)c2ccco2)[nH]n1 (stereo not given) | 4.18
53 | CNC(=O)[C@H]1C[C@@H]2CN(C(=O)c3ccc(C)nc3)C[C@@H]2N1C(C)C | -116
54 | Cc1nn(C)c(N2CCOCC2)c1CNCc1cscn1 | -8.07
55 | O=C(c1ccc(F)cc1)N1CCC2(CC1)CC(N1CCOCC1)C2 | -7.52
56 | Cc1cnn(CC2CCCCN2C(=O)Cc2ccc(C#N)cc2)c1 (stereo not given) | -7.09
57 | O=C(Cc1cccs1)N1Cc2nc(COCC3CC3)oc2C1 | 2.55
58 | Cc1cc(C2CCCN2C(=O)Cn2c(C)cc(=O)c3ccccc32)on1 (stereo not given) | -9.02
59 | COc1cccc2c3c(c(=O)[nH]c12)CC(C)(C)O3 | -6.1
60 | COCCCOc1ccc(C(=O)N(C)Cc2cccc(O)c2)cn1 | -9.63
61 | CN(C)C(CNC(=O)NCc1ccco1)c1cccs1 (stereo not given) | -3.29
62 | COCCCN(Cc1ccccc1Cl)C1CCS(=O)(=O)C1 (stereo not given) | 17.1
63 | COc1ccccc1OCCC(=O)NCc1ncc(C)c(OC)c1C | -3.63
64 | Cc1cc(C)n2nc(C(=O)N3CCCC4(CNC(=O)O4)C3)cc2n1 (stereo not given) | 9.48
65 | Cn1ccc2c(NC(=O)Cn3ncc4c(c3=O)CCCC4)cccc21 | 2.33
66 | Cc1cccc(N2CC3(CCN(S(=O)(=O)C4CC4)C3)C2)n1 | 3.86

Row | SMILES | cytotoxicity at 10 µM [%]
67 | Cc1ccc(N2CCN(C(=O)C(O)c3cccc(Cl)c3)CC2=O)cc1 (stereo not given) | -5.01
68 | Cc1nccc(N[C@H]2CN(C(=O)CN3CCCC3=O)C[C@@H]2C(C)C)n1 | -2.14
69 | CCc1ccc(C2CCCCCN2C(=O)CNC(=O)NC2CC2)o1 (stereo not given) | 0.0456
70 | O=C(c1ccoc1)N1CCOC2(COCCN(c3ncccn3)C2)C1 (stereo not given) | -98.4
71 | Cc1cc(N2CCC(NC(=O)C3CC3)CC2)nc(-c2ccncc2)n1 | -3.71
72 | CC(=O)N[C@@H]1CN(S(=O)(=O)Cc2ccccc2)C[C@H]1C(C)C | -5.61
73 | Cc1nn(C)cc1-c1cc(C(=O)NCC(C)(C)c2cccc(F)c2)n[nH]1 | 0.68
74 | CCn1c(CN2CCCC2)nnc1C1CCN(S(=O)(=O)CC)CC1 | -4.92
75 | CC(=O)N1CCCC2(C1)CN(C(=O)c1ccncc1)CCO2 (stereo not given) | -78.7
76 | C[C@@H]1CN(C2Cc3ccccc3C2)CC[C@@]1(O)C1CCOCC1 | -4.04
77 | OC(COCc1ccccc1Cl)CN1CC(n2cccn2)C1 (stereo not given) | -7.7
78 | Cc1ccc(N2CCCN(C(=O)C3(C#N)CCCCC3)CC2)nn1 | -7.7
79 | COc1ncccc1NC(=O)NCC1CC1 | -2.45
80 | O=C(COC1CCCC1)N1C[C@@H]2COC[C@]2(COc2cccnc2)C1 | -99.4
81 | NCC1Cc2cccc(-c3ccc(O)c(F)c3)c2O1 (stereo not given) | -40.2
82 | Cc1ccc(C(=O)N2CCc3ccc(=O)n(CCN(C)C)c3CC2)o1 | -2.16
83 | CC(=O)N1CCN(C(=O)NCCCN(C(C)C)S(C)(=O)=O)CC1 | -14
84 | COCCC(=O)N1Cc2nc3c(C)c(-c4cccs4)nn3c(O)c2C1 | -1.19
85 | CC[S+](CC)[c-]1c(=O)[nH]c(=O)n(Cc2ccc(F)cc2)c1=O | 4.12
86 | Cc1ccc(C(O)CNC(=O)c2cccnc2O)cc1 (stereo not given) | 11
87 | Cc1ccc(C(=O)O)cc1S(=O)(=O)Nc1nn(-c2ccccc2)cc1C | -8.84
88 | CNC(=O)CCc1cc(C2CCCN2C(=O)CO)nc(C)n1 (stereo not given) | -0.785

Row | SMILES | cytotoxicity at 10 µM [%]
89 | O=C(CCn1cncn1)NCC1CCS(=O)(=O)C1 (stereo not given) | -48.3
90 | O=C(CCCC(=O)NCc1cccc(Br)c1)NCCN1CCCC1 | -7.47
91 | CCN(CC)c1ncc(CNC2CCc3nc(C(C)C)nn3C2)s1 (stereo not given) | 4.24
92 | CCC(C)NC(=O)c1cncc(Br)c1 (stereo not given) | 1.24
93 | Cn1ccnc1CN1CCC2(CC1)Cc1ccccc1CNC2=O | -1.6
94 | COCc1nc(N(C)C)ncc1C(=O)OC | 13.2
95 | Cc1cc(C)n(Cc2ccc(-c3noc(C(=O)NC[C@@H](C)O)n3)cc2)n1 | -9.62
96 | CCc1ccc(C(=O)N2C[C@@H]3COC[C@@H](C(=O)NC)[C@@H]3C2)cc1 | 1.58
97 | CNC(=O)CCOC(=O)c1cccc(-n2cccn2)c1 | -39.6
98 | Cc1nccc(N[C@H]2CN(C(=O)CN3CCOCC3)C[C@@H]2C(C)C)n1 | -7.92
99 | O=C(NCCc1csc(-c2cccnc2)n1)c1cnn2c1CCCC2 | 3.41
100 | CCS(=O)(=O)c1ccc2oc([C@H]3CCN(Cc4ccccn4)C3)nc2c1 | -0.125
101 | c1cc(-c2ccc(CN3CCCC4(CCNC4)C3)s2)[nH]n1 (stereo not given) | -152
102 | CNC(=O)CN1CCCC12CCN(C(=O)c1cccc(F)c1)CC2 | 6.62
103 | CCN(CC)C(=O)Cn1ccc2cc(NC(=O)NC3CC3)ccc21 | -9.01
104 | O=C(Cn1ccc2ccc(F)cc21)NC[C@@H]1CCCN2CCCC[C@H]12 | 14
105 | O=C(Nc1ccccc1F)C1CSCN1C(=O)CCc1ccco1 (stereo not given) | -4.31
106 | COC1CCN(C(=O)Cn2nc(C)cc2C)CC1 | 3.81
107 | Cc1cccc(-c2nnn3c2COC(CNC(=O)N2CCCC2)C3)c1 (stereo not given) | -94.5
108 | CC(C)OCCCNC(=O)CS(=O)(=O)Cc1ccc(Cl)cc1 | -2.87
109 | CC(=O)N1CCCCC1c1nc2c(c(NC3CCCC3)n1)CN(C)CC2 (stereo not given) | -13
110 | Cc1cnc(C(=O)NCc2cccnc2OC(C)C)cn1 | -23.4

Source: ChEMBL document CHEMBL4513216, “Probing the Open Global Health Chemical Diversity Library for Multistage-Active Starting Points for Next-Generation Antimalarials” (ACS Infect Dis, 2020)
